Laboratory results: ChEMBL document CHEMBL3992497, “Synthesis, structure-activity relationships and biological evaluation of 7-phenyl-pyrroloquinolinone 3-amide derivatives as potent antimitotic agents” (Eur J Med Chem, 2017)

Experiments:
RS4-11 = test: Antiproliferative activity against human RS4:11 cells after 72 hrs by MTT assay; type: functional; conditions: RS4-11, 72 h
Outline: (§1)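 Compounds from 10 mM DMSO stocks. Cells seeded at 8 × 10^3 per well and held 18 h at 37 °C in humidified 5% CO2. Medium was then replaced with fresh medium holding graded compound concentrations, in triplicate, for 72 h at 37 °C. Viability was read by MTT. GI50 is the concentration giving 50% inhibition of proliferation. Mean ± SE of ≥3 independent dose-response experiments.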

SEM cells = test: Antiproliferative activity against human SEM cells after 72 hrs by MTT assay; type: functional; outline: as §1
THP-1 = test: Antiproliferative activity against human THP1 cells after 72 hrs by MTT assay; type: functional; conditions: THP-1, 72 h; outline: as §1
HT-29 = test: Antiproliferative activity against human HT-29 cells after 72 hrs by MTT assay; type: functional; conditions: HT-29, 72 h; outline: as §1
A549 = test: Antiproliferative activity against human A549 cells after 72 hrs by MTT assay; type: functional; conditions: A549, 72 h; outline: as §1
Jurkat = test: Antiproliferative activity against human Jurkat cells after 72 hrs by MTT assay; type: functional; outline: as §1
HeLa = test: Antiproliferative activity against human HeLa cells after 72 hrs by MTT assay; type: functional; outline: as §1
CCRF-CEM = test: Antiproliferative activity against human CCRF-CEM cells after 72 hrs by MTT assay; type: functional; outline: as §1
MV4-11 = test: Antiproliferative activity against human MV4-11 cells after 72 hrs by MTT assay; type: functional; conditions: MV4-11, 72 h; outline: as §1
MCF7 = test: Antiproliferative activity against human MCF7 cells after 72 hrs by MTT assay; type: functional; conditions: MCF7, 72 h; outline: as §1
HL-60 = test: Antiproliferative activity against human HL60 cells after 72 hrs by MTT assay; type: functional; conditions: HL-60, 72 h; outline: as §1
[1] = Inhibition of bovine brain tubulin assembly preincubated for 20 mins followed by GTP addition by turbidometric method; parameters: species or system Bos taurus
Outline: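 Varying compound concentrations pre-incubated with 10 μM bovine brain tubulin in glutamate buffer at 30 °C, then chilled to 0 °C. GTP added to 0.4 mM final, mixture warmed to 30 °C, turbidity followed at 350 nm.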

Bos taurus = organism: Bos taurus; test: Inhibition of [3H]colchicine binding to bovine brain tubulin at 5 uM relative to control
Outline: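 Reaction mixtures held 1 μM tubulin, 5 μM [3H]colchicine and 5 μM test compound. Inhibition of bound radiolabel measured relative to control.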

Liver = test: Drug level in human liver microsomes treated with 3-Benzoyl-7-phenyl-6H-pyrrolo[3,2-f]quinolin-9-one at 10 uM after 60 mins by fluorescence based HPLC analysis; type: ADME, microsome; conditions: 1 h
Outline: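 Compound at 10 μM final in 0.1 M KH2PO4 pH 7.4 with 1.0 mg/mL pooled mixed-gender human liver microsomes, without or with 1 mM NADPH; buffer-only controls. Started with microsomes after 3-min equilibration and run at 37 °C for 0–60 min. Stopped with ice-cold acetonitrile, centrifuged, supernatant run on C18 HPLC with fluorescence detection (ex 344/em 493 nm). % remaining from peak area versus 0 min. Mean ± SD, n = 3–4.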

Structure (SMILES)	GI50 (RS4-11)	GI50 (THP-1)	GI50 (HT-29)	GI50 (A549)	GI50 (Jurkat)	GI50 (HeLa)	GI50 (CCRF-CEM)	GI50 (MV4-11)	GI50 (MCF7)	GI50 (HL-60)	IC50 [1]	inhibition (Bos taurus)	Drug metabolism (Liver)	GI50 (SEM cells)
O=C(c1ccccc1)N1CCc2cc3[nH]c(-c4ccccc4)cc(=O)c3cc21	132 nM	2320 nM	5440 nM	3560 nM	2320 nM	1450 nM	818 nM	1980 nM	6320 nM	3740 nM				1660 nM
Cc1ccc(S(=O)(=O)n2ccc3c4c(=O)cc(-c5ccccc5)[nH]c4ccc32)cc1	48 nM	222 nM	5 nM	52 nM	55 nM	26 nM	32 nM	65 nM	195 nM	335 nM	1100 nM	37%		33 nM
O=C(c1ccccc1)N1CCc2c1ccc1[nH]c(-c3ccccc3)cc(=O)c21	256 nM	2170 nM	1590 nM	918 nM	1340 nM	331 nM	1040 nM	1540 nM	1110 nM	2640 nM				918 nM
O=c1cc(-c2ccccc2)[nH]c2ccc3[nH]ccc3c12													Metabolite_Detected	

Now from value to compound, other results behind:

GI50 (RS4-11)	GI50 (THP-1)	GI50 (HT-29)	GI50 (A549)	GI50 (Jurkat)	GI50 (HeLa)	GI50 (CCRF-CEM)	GI50 (MV4-11)	GI50 (MCF7)	GI50 (HL-60)	IC50 [1]	inhibition (Bos taurus)	Drug metabolism (Liver)	Structure (SMILES)	GI50 (SEM cells)
211 nM	846 nM	255 nM	541 nM	256 nM	373 nM	435 nM	356 nM	475 nM	1620 nM				O=c1cc(-c2ccccc2)[nH]c2ccc3c(c12)CCN3S(=O)(=O)c1ccc(C(F)(F)F)cc1	336 nM
35 nM	71 nM	623 nM	451 nM	372 nM	563 nM	235 nM	352 nM	521 nM	291 nM				CS(=O)(=O)N1CCc2c1ccc1[nH]c(-c3ccccc3)cc(=O)c21	271 nM
